Structures can show the parent of a compound that is named as a salt. Where two headings read alike, the source gives them in different places.
Tests used:
[1] = tested on: SERT, DAT, and NET; format: biochemical, rat; settings: SERT versus DAT and NET
Method in brief: (§1)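 Rat synaptosomes in 1 μM reserpine (brain minus caudate/cerebellum for SERT and NET; caudate for DAT), preloaded 1 h in Krebs-phosphate with 5 nM [3H]5-HT (SERT) or 9 nM [3H]MPP+ (NET, DAT). Blockers of competing transporters were included. Test compound was run as 8-point curves from 10 to 10,000 nM, in triplicate on three occasions. Filtration and scintillation counting; EC50 from non-linear regression.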

[2] = cited from earlier work; for MDMA-like effects in humans: human
[3] = biological target: DAT (Rattus norvegicus, UniProt P23977); experiment: [3H]MPP+ release at DAT in rat caudate synaptosomes; format: biochemical
[4] = biological target: NET (Rattus norvegicus, UniProt Q63380); experiment: [3H]MPP+ release at NET in rat brain synaptosomes; format: biochemical
[5] = biological target: SERT (Rattus norvegicus, UniProt P31652); experiment: [3H]5-HT release at SERT in rat brain synaptosomes; format: biochemical
Method in brief: as §1

[6] = S(+) versus R(−) isomer of EDMA

SERT, sequence (P31652 whole entry): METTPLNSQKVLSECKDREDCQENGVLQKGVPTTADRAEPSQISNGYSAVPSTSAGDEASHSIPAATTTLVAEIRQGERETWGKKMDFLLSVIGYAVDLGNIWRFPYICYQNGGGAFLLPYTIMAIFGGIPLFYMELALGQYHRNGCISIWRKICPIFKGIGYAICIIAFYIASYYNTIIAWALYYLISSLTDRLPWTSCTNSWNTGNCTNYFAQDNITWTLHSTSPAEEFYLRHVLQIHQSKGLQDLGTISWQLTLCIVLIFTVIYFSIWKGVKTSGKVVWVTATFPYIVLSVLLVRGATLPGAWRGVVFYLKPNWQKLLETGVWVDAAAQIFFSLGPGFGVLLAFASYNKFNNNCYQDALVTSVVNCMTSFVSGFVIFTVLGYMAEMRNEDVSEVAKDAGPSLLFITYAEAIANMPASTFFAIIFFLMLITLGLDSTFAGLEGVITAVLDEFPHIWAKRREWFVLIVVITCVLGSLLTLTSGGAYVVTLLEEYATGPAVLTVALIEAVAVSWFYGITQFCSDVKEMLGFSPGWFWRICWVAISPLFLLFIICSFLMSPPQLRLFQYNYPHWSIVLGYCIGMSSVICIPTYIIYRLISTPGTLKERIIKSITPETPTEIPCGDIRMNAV
DAT, sequence (P23977 whole entry): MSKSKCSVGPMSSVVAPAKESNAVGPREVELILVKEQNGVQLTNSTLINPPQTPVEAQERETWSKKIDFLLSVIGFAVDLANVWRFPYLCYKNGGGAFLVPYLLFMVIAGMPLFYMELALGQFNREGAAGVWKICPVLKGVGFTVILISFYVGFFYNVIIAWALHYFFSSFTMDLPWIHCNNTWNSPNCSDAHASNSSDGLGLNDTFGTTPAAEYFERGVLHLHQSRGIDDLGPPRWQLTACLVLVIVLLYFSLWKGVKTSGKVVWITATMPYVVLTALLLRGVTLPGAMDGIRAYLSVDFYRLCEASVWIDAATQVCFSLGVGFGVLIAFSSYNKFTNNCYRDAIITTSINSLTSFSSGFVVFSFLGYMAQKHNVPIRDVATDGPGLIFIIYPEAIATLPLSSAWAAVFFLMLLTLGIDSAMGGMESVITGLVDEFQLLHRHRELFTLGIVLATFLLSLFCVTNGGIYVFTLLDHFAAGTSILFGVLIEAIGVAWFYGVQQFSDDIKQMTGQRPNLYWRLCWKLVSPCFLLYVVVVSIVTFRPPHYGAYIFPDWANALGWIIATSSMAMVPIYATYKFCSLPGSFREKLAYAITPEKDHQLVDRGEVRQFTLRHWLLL
NET, sequence (Q63380 1-617): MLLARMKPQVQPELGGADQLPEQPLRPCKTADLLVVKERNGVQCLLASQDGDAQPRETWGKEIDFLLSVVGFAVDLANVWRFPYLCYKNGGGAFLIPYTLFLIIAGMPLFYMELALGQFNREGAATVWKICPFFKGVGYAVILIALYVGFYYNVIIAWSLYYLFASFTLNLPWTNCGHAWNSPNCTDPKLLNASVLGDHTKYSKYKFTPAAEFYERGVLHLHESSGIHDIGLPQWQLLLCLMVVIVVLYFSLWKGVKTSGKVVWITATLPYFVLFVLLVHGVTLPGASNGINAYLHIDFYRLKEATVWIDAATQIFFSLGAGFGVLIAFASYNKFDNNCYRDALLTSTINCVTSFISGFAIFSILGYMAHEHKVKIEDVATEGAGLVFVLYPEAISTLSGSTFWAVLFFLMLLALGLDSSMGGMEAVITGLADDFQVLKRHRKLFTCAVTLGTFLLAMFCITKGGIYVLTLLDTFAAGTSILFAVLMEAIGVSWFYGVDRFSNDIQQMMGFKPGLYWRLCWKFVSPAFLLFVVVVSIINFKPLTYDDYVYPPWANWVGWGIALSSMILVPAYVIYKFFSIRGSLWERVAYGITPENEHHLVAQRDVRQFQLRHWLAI

In the case of `CNC(C)Cc1ccc2c(c1)OCCO2` (racemic) [(±)EDMA (3), (±)-1-(3,4-Ethylenedioxyphenyl)-N-methyl-2-aminopropane hydrochloride], the “transporter selectivity as releaser” value [1] is listed as “slightly more selective for SERT over DAT and NET”, the “MDMA-like effects in humans” value ([2]; 200 mg) is listed as “fails to produce similar effects” and the “MDMA-like effects in humans” value ([2]; 250 mg) is listed as “threshold”. The “fold less potent than (±)MDMA (1) as releaser at DAT” value ([3]; compared with (±)MDMA (1)) was 8 fold, the “fold less potent than (±)MDMA (1) as releaser at NET” value ([4]; compared with (±)MDMA (1)) was 4.5 fold and the “release potency at SERT relative to potency at DAT” value ([5]; SERT versus DAT) was “approximately six times”. For the same compound, the “release potency at SERT relative to potency at NET” value ([5]; SERT versus NET) was “three times” and the “potency as releaser at SERT relative to (±)MDMA (1)” value ([5]; compared with (±)MDMA (1)) was “approximately half the potency”.
In the case of `CNC(C)Cc1ccc2c(c1)OCO2` (racemic) [(±)MDMA (1), N-methyl-(3,4-methylenedioxyphenyl)-2-aminopropane, reference compound], the “transporter selectivity as releaser” value [1] is given as “nearly equipotent” and the “behaviorally active total human dose” value ([2]; p.o.) is given as 80 to 150 mg.
For `CN[C@H](C)Cc1ccc2c(c1)OCCO2` [R(−)EDMA [(R)3], R(−)1-(3,4-Ethylenedioxyphenyl)-N-methyl-2-aminopropane hydrochloride], the “transporter selectivity as releaser” value [1] was “more SERT-selective”.
For `CN[C@@H](C)Cc1ccc2c(c1)OCCO2` [S(+)EDMA [(S)3], S(+)1-(3,4-Ethylenedioxyphenyl)-N-methyl-2-aminopropane hydrochloride], the “fold more potent than R(−) enantiomer at DAT” value [3, 6] was 50 fold, the “fold more potent than R(−) enantiomer at NET” value [4, 6] was 8 fold and the “fold more potent than R(−) enantiomer at SERT” value [5, 6] was “about 6 fold”.

Reference: paper PMC4562428 (Bioorganic & medicinal chemistry, 2015)
